Here are results for one molecule from ChEMBL document CHEMBL1125330, “N-substituted pyrazino[2,3-c][1,2,6]thiadiazine 2,2-dioxides. A new class of diuretics” (J Med Chem, 1992).

Data set [1] is filed under the species Rattus norvegicus. Put plainly: Mean sodium excretion in rats (Control/Drug treatment value); value 0.48/0.95. Particulars: in vivo. The class given is ADME, organism-based.
For data set [2], the species on record is Rattus norvegicus. Briefly: Mean urinary output in rats (Control/Drug treatment value); value 25.4/33.8. It counts as ADME, organism-based, Urine. Particulars: in vivo. The method in brief: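 Water-loaded male Sprague-Dawley rats (HC/CFY, 175-200 g), eight per group, deprived of food and water 18 h. Single oral gavage of 20-25 mg/kg (some 10 mg/kg) in 1% CMC/0.1% Tween 80, then distilled water 2.5 mL/100 g bw po. Cumulative urine over 6 h in metabolic cages; mean mL/6 h/kg bw vs vehicle group.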

In the data set filed under Rattus norvegicus [1], `CCc1nc2c(nc1CC)N(CC)S(=O)(=O)N=C2N` showed a Na of 2. In addition, the V in the data set listed under Rattus norvegicus [2] was 1.3.
